Test system: MS2 coat protein
Test: apparent Kd, MS2 coat protein; higher = weaker binding; RNA-MaP array; FMN 200 µM where present
Method in brief: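 Each design was made on Illumina sequencing-chip clusters by stalled E. coli RNA polymerase and titrated with SNAP-549-labelled MS2 coat protein from 0.7 or 1.5 nM, doubling to 3 µM, in the absence and then the presence of constant ligand. The buffer was 100 mM Tris-HCl pH 7.5, 80 mM KCl, 4 mM MgCl2, BSA, DTT, yeast tRNA and Tween-20. The apparent Kd is the median of filtered per-cluster fits of binding curves, with green signal normalised to red-channel RNA signal and control-cluster median Fmax.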

[1] = designed as: OFF switch for flavin mononucleotide, no ligand
[2] = ligand present: flavin mononucleotide, designed as: OFF switch for flavin mononucleotide
[3] = designed as: ON switch for flavin mononucleotide, no ligand
[4] = ligand present: flavin mononucleotide, designed as: ON switch for flavin mononucleotide

| Sequence | apparent Kd [1] [nM] | apparent Kd [2] [nM] | apparent Kd [3] [nM] | apparent Kd [4] [nM] |
| --- | --- | --- | --- | --- |
| CUUUUGUGAGGAUAUUCGUCAUAAGGUUGUAAACCUGUGACGAAGAAGGCACAUGAGGAUCACCCAUGUGUCCU | 15.7 | 26.4 | – | – |
| GAAAAGGUAGGAUAUACGAAAACAAAGGGUAGAAACAAAACACAUGAGGAUCACCCAUGUAGAAGGACCAAAAG | 36.4 | 233 | – | – |
| GAACCUAAGUCAGGAUAUGUCUAAGAAAACUGACAUGAGGAUCACCCAUGUGAAUGUAAAGCAUGGCAGAAGGGAUAUGGGUGG | – | – | 171 | 315 |
| GAACGCCUAGGAUAUACAUGAGGAUCACCCAUGUCGCCCAGUCCUGGAGUGACCUCUAGUAGAAGGAGGAAUAA | 480 | 135 | – | – |
| GAACUGAAGCAUAGCUUUAGUCGUACAUGAGGAUCACCCAUGUAGGAUAUGGUAGGCAUAGCUUACUAGAAGGAUAGAGUGAUU | 96.5 | 67.9 | – | – |
| GAAGCACAUGAGGAUCACCCAUGUAAGGAUAUACGUCUGGUCCGGCCGGACCAGUACCGUAGAAGGUACGUAAA | 19.1 | 23 | – | – |
| GAAGCUCUGCAGCGAUUAGCUACAUGAGGAUCACCCAUGUGGGAGGAUAUACGUCGCUCCGCGGAGUAGAAGGCUUACAUGCGG | 9.86 | 21.7 | – | – |
| GAAGUAUCCAAUAACAUGAGGAUCACCCAUGUCAAAAGACGGGAGGAUAUUGAUCUGAAGAAGAUCAAGAAGGCCUGGUGCUAA | – | – | 19.2 | 11.1 |
| GAAGUCUAUUGAGGAUAUCGUUAUCAAAGAUAAUGAGAAGGCAAACAAUCAUGAGGACAUGAGGAUCACCCAUGUUGUGACCAU | – | – | 26.6 | 13.6 |
| GAAGUUUCCUGAGGAUAUACAUGAGGAUCACCCAUGUAAUGCUUGACUUCAGUAGAAGGCGGGAAACGAAAUUUCGGUGAUCAG | 353 | 140 | – | – |
| GAAUAAUUGAUCCAAUUUAACUACAUGAGGAUCACCCAUGUGCAGGAUAUCGUAAUAUUUAAUUACGAGAAGGGCAAGAACGGU | 366 | 516 | – | – |
| GAAUAGCGAGGAUAUGCAAUGAAGAUAGUACGAUAUGGCUGACAUGAGGAUCACCCAUGUAGAAGGCGCUGAUC | 44.8 | 40 | – | – |
| GAAUAGGACAGAGGAUAUACGUGCUAGAGAUACUAGCAAAAUUUCCUCACAUGAGGAUCACCCAUGUAGAAGGCUGUCCUAUCG | 18.5 | 394 | – | – |
| GAAUAGUUGAGAGGAUAUGUAUUAUUGUAGGAUACAGAAGGUUUUAACAUGAGGAUCACCCAUGUAGGACUAUAUAUGUGAAUA | – | – | 15.2 | 13.2 |
| GAAUAUUGGAUAAACAUGAGGAUCACCCAUGUAACUAGACAUGAGGAUAUGGAUUCUAAUUGGAUCCAGAAGGUAUCAAUAUUC | – | – | 199 | 227 |
| GAAUGCAGAGGAUAUACGGGACAGCAUCGAAAGAUGCUGAAACAUGAGGAUCACCCAUGUAGAAGGCUGCAGAA | 73.2 | 154 | – | – |
| GACAUGAGGAUCACCCAUGUCCAUGCAAAAGUAGUUGAGACCAGAAGGACCGUGCGGAGUGCAGGGUAGGAUAUGGAGCCCUCA | – | – | 28.2 | 7.34 |
| GACAUGAGGAUCACCCAUGUCCCUCCAGAAGGCUGGCGCGCGAAACCUAUCUCGGUUCCGCGCACAGAGGAUAUGGGCGGUUGG | – | – | 181 | 29.8 |
| GACAUGGUCCAGAAGGGCUAUUUAUUUAAUUAUUAUUUAGAACAGCAUAGCAGGAUAUGGCUAACAUGAGGAUCACCCAUGUUC | – | – | 21.5 | 12.6 |
| GACCGCGAGGAAGGAUAUGGAGCCUUAAAGGCUCCAGAAGGUCCAUAAAGGACAUGAGGAUCACCCAUGUGGUGAGAAGCGGUC | – | – | 1720 | 201 |
| GACGUGUGAGGAUAUCCGAUGCCGGUCCGGAAGGUUCGGGUGGAGAAGGCACAUGAGGAUCACCCAUGUGUAAG | 18 | 26.5 | – | – |
| GACUAGGCAGGAUAUACAUGAGGAUCACCCAUGUGUCUGCGUUGGGCACGUGAACACCGUAGAAGGGCCUUGAC | 15.8 | 35 | – | – |
| GACUGAUUACAGAAGGUGUAAGACAUGAGGAUCACCCAUGUGUAAAAGGGUAUAUUUGAAUAUAACAAGGAUAUGUUUUAAUCA | – | – | 75.1 | 49.3 |
| GACUUGUUAGGAUAUCUUACAUUUGCAUCAUAGUAACCAUUGGAGAAGGGACAUGAGGAUCACCCAUGUUUGGA | 31.6 | 30.1 | – | – |
| GAGAAGAAGUUAGGAUAUUGGAUAGGGACGGAAUAAGAAGGAGCACAUACAUGAGGAUCACCCAUGUUAGAAGAAGAGAUCCUC | 545 | 253 | – | – |
| GAGAAGAAGUUAGGAUAUUGGAUAGGGACGGACUAAGAAGGAGCACAUACAUGAGGAUCACCCAUGUUAGAAGAAGAUCCUCCA | 32.3 | 25.5 | – | – |
| GAGAAGUCAGGAUAUGCUGCUCGUCACUUGCGUGAUGAGUAGCAGAAGGGACAUGAGGAUCACCCAUGUAAAGU | 51.7 | 74.8 | – | – |
| GAGCAGUGUAAAUAAACUCAAAUACAUGAGGAUCACCCAUGUAAGGAUAUGCAGUGGAAUACACUGCAGAAGGUACAUCACUGC | 14.3 | 20.5 | – | – |

| Sequence | apparent Kd [1] [nM] | apparent Kd [2] [nM] | apparent Kd [3] [nM] | apparent Kd [4] [nM] |
| --- | --- | --- | --- | --- |
| GAGCGAAAGCUCAAUGUCGAUAGCAGAAGGACAUCCAAUAACAUGAAAACAUGAGGAUCACCCAUGUAGGAUAUGCUAUCGACU | 5.55 | 6.55 | – | – |
| GAGCGGGAAACAUGAGGAUCACCCAUGUAAUAAAUCCUCAAGUAGGAUAUGCACACGAGAAGUGUGCAGAAGGGCUACCCGGUC | 29.7 | 46.2 | – | – |
| GAGCUGACAAUAAAUAACUCAAAUACAUGAGGAUCACCCAUGUAGGAUAUGCAGUGGAAUACACUGCAGAAGGACAUAGUCAGC | 13.4 | 21.8 | – | – |
| GAGCUGCAGACAGGAUAUGAGGCCGCCAUGGUCUCAGAAGGGUCAUGUUCUACAUGAGGAUCACCCAUGUCGGACAGCUCGAAG | – | – | 134 | 11 |
| GAGGAAAGGUAGCCCGACGUACCAGCAGAAGGGUGAUCAGACAUGAGGAUCACCCAUGUAGGAACACAGGAUAUGCAUGCACUU | – | – | 80 | 27.8 |
| GAGGUGUUAGGAUAUCGGAGAUGGAGAAGAACGGGAAGAGGCGAGAAGGAACAUGAGGAUCACCCAUGUAGGUG | 433 | 329 | – | – |
| GAGUAGGGAGGAUAUACGUGCUCAAUCCCGGAAAGCGGGAAACAUGAGGAUCACCCAUGUAGAAGGCCCAUAAA | 82.1 | 46.4 | – | – |
| GAGUGACAUGAGGAUCACCCAUGUGAGGAUAUCGGACGGACCUAGUUAACAUCCGCCGCGAGAAGGCACAUCGG | 156 | 27 | – | – |
| GAGUUAUCAGGAUAUACAUGAGGAUCACCCAUGUCGAUCAAUCCCGUGGGAACGCACUGUAGAAGGGAUGUAGU | 32.5 | 33 | – | – |
| GAUAGGACAGAGAAGGACGUAGCUAGAGAUACUAGCAUAAAGUCCUCAACAUGAGGAUCACCCAUGUAGGAUAUCUGUCCUAUC | 6.39 | 7.13 | – | – |
| GAUAGGACAGAGAAGGACGUAGCUAGAGAUACUAGCAUAAGAACCUUUACAUGAGGAUCACCCAUGUAGGAUAUCUGUCCUAUC | 5.88 | 6.89 | – | – |
| GAUAGGCGAGGAUAUACAUGAGGAUCACCCAUGUAAGUAAGCCUGGCUGAAACUGAAUGUAGAAGGCGCACAUU | 18.4 | 45.1 | – | – |
| GAUCAAAACACUCCUUACACUACAUGAGGAUCACCCAUGUAGCAGGAUAUCAUUGCUCCUCGCUGUGAGAAGGGCUACGGGCGG | 8.92 | 15.6 | – | – |
| GAUCAACAUGAGGAUCACCCAUGUGAGGAUAUGUAUCAUAGAUCUUCGGAUCUAUGAUACAGAAGGCAUGUAGG | 101 | 118 | – | – |
| GAUCACUGAGGAUAUACGCAGAUACAAAGUAUCUGAUUGUGACAUGAGGAUCACCCAUGUAGAAGGCAGAGGUC | 37.2 | 124 | – | – |
| GAUCCACAUGAGGAUCACCCAUGUGAGGAUAUGUCCAUAUUCGGCAAAUCGGAUAUGGACAGAAGGCACACCGG | 120 | 47.4 | – | – |
| GAUCUGUCGGUUGACCCAACAUGAGGAUCACCCAUGUAUGUGGAGGAUAUCUAGAUCUGCGGACGAGAGAAGGCCGCAUACGUU | 69 | 421 | – | – |
| GAUGCUAUCCGAGGAUAUUCAUACCGGAAACGGACAUGAGGAUCACCCAUGUGGCGAAAGCCUUGGGAGAAGGCGGAUAGCAUC | – | – | 581 | 23.4 |
| GAUGGCUUAGGAUAUCAAAGUUACCACAUGAGGAUCACCCAUGUAUGGGAGAUGGAUAAAUGAGAAGGAGGGUGUU | 174 | 133 | – | – |
| GAUUCACAUGAGGAUCACCCAUGUGAGGAUAUAGUGCAGGAGGCGGAUAUCCACCUCUCUAGAAGGCACACGGG | 21.8 | 24.1 | – | – |
| GAUUUAGAGCAGGAUAUCAUAGAAUUGUAUGAAUGAGAAGGGCUCACAUGAGGAUCACCCAUGUGGUCCUAGAU | 21.7 | 132 | – | – |
| GCAAAGCCUGACAUGAGGAUCACCCAUGUUAGAUUGUUAUGUCAGGAUAUUGUCUAGAACCUAGACAAGAAGGGAUGCUUUGCU | – | – | 337 | 26.4 |
| GCAAGAAUAGGAUAUACACCAUGUCAGCUUCUAUACAACGCACAUGAGGAUCACCCAUGUAGAAGGGUUCUCUC | 553 | 504 | – | – |
| GCAAGAAUAGGAUAUACACCGUGUCAGCUUCUAUACAUCGCACAUGAGGAUCACCCAUGUAGAAGGGUUCUCUG | 236 | 217 | – | – |
| GCACAUGGCAUAGGAUAUAGAUCGAUUGUUUAAAUAGGUAGUUGGACUUAACUAGAAGGAUGAAACAUGAGGAUCACCCAUGUA | – | – | 394 | 68 |
| GCACAUGGCAUAGGAUAUAGUUCUAUUGUUUAAAUAGGUAGUUGGACUUAACUAGAAGGAUGUUACAUGAGGAUCACCCAUGUU | – | – | 11.2 | 11.3 |
| GCACGACAUGUAGGAUAUCGAGCGCCGGGCGCUCGAGAAGGACAUGAGGAUCACCCAUGUAUUCUGAGUGACCGAGGUCUGUGC | 72.9 | 594 | – | – |
